Bioassay records deposited in PubChem BioAssay by Johns Hopkins Ion Channel Center.
Rows were chosen to be rich in hits. Some 3.5% of all compounds tested hit in one or more screens of this group.
RGS4 pot – RGS4 potentiators or activators, primary screen, cell-based, HEK293 M3R inducible RGS4, calcium flux. AID 463111, 2010. 310,000 tested, 0.92% active. B-score at 10 µM. carbachol calcium flux Fluo4; hits give low values;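 active = B-score of the integrated calcium signal more than 4 SD below the library mean, with starting fluorescence not abnormally high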;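 also: negative B-score means reduced calcium response which marks RGS4 activation or potentiation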
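Assay system: HEK293 FlpIn-TREx cells, stable M3R, doxycycline-inducible RGS4 / Probe or stimulus: carbachol, ECmax concentration / Times: overnight RGS4 induction, 30 min dye load 37 °C, 20 min compound RT / Signal: kinetic calcium fluorescence imaging with Fluo4-AM dye, 2 µM / Measure: Agonist-evoked peak-minus-minimum fluorescence over baseline, integrated ratio, B score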
RGS4 inh – RGS4 inhibitors, primary screen, cell-based, HEK293 M3R inducible RGS4, calcium flux | Regulator of G-protein signaling 4 (Homo sapiens), P49798 | Fluo-4 calcium flux; hits give high values; triggered by carbachol at its EC20 | B-score at 10 µM | 310,000 tested, 0.45% active | AID 463165, 2010;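 active = B-score, a plate-corrected calcium signal, over three deviations above library mean, with baseline fluorescence within five deviations of library mean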;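 also: RGS4 expression induced by doxycycline in cells with stable M3 receptor; B-score is computed from the integrated fluorescence ratio over baseline after carbachol; higher B-score means a larger calcium signal and so more RGS4 inhibition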
Target sequence (P49798 whole entry, looked up): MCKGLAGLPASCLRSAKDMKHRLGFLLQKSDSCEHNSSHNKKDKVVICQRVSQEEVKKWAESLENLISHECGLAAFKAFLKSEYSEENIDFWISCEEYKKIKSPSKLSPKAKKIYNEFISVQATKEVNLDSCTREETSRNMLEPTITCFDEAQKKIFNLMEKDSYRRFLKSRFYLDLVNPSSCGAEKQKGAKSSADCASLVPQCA
MrgX1 PAM – positive allosteric modulators of MrgX1, primary screen, HEK293 cells, Fluo-4 calcium flux; B-score at 10 µM; AID 588675, 2011; FDSS; hits give high values; 310,000 tested, 0.63% active; Mas-related G-protein coupled receptor member X1 (Homo sapiens), Q96LB2;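 active = plate-corrected calcium response at least 3 library SD above typical, normal starting fluorescence, not activating the receptor alone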;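 also: compound read alongside a low EC10 to EC30 dose of BAM8-22 agonist; peak minus trough fluorescence over baseline measured at the second addition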
Target sequence (Q96LB2 whole entry, looked up): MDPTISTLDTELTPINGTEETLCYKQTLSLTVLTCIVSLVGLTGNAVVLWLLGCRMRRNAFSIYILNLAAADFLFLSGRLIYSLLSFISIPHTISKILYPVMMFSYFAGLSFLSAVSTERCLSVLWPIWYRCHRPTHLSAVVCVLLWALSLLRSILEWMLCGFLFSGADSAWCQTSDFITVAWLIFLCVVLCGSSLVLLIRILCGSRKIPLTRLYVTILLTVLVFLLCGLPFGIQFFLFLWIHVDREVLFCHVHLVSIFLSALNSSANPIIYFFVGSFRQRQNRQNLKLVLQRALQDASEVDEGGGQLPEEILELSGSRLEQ
MrgX1 antag – antagonists of human MrgX1 receptor, primary screen, HEK293 cells, Fluo-4 calcium flux | Mas-related G-protein coupled receptor member X1 (Homo sapiens), Q96LB2 | BAM8-22 antagonism; hits give low values | B-score at 10 µM | 310,000 tested, 1.3% active;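 active = calcium-response B-score plate-corrected more than 3 library SD below zero, starting fluorescence within 5 deviations, no agonist response on first addition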;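 also: peak minus trough fluorescence over baseline after final BAM8-22 challenge near maximal dose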
MrgX1 ag – agonists of human MrgX1 receptor, primary screen, HEK293 cells, Fluo-4 calcium flux; Mas-related G-protein coupled receptor member X1 (Homo sapiens), Q96LB2; Fluo-4 calcium fluorescence, agonist mode; hits give high values; B-score at 10 µM; 310,000 tested, 0.44% active;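 active = calcium response B-score plate-corrected fluorescence ratio at least 3 library SD, with starting fluorescence B-score inside 5 SD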
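System: HEK293 cells stably expressing human MrgX1 receptor; Dosing: test compound in the initial addition of three; Schedule: overnight plating, then 30 min 37 °C plus 30 min room-temperature dye loading; Detection: kinetic calcium dye fluorescence, Fluo-4 NW; Controls: per-plate positive and negative controls for Z′ factor.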
* = called active by the depositor; i = inactive; . = no result given.

SMILES	RGS4 pot	RGS4 inh	MrgX1 PAM	MrgX1 antag	MrgX1 ag
COc1ccc(CN2CCCC(C(=O)c3ccc(Cl)cc3)C2)c(OC)c1 (stereo not drawn)	i	i	i	i	i
O=C1Nc2ccccc2/C1=C/c1cnc[nH]1	i	i	i	-6.74*	i
COC(=O)C1=C(N)Oc2c(c(=O)oc3ccccc23)[C@]12C(=O)N(C)c1ccccc12	i	i	8.62*	i	i
CCOc1cc(CNCCc2c[nH]c3ccccc23)cc(Cl)c1OC	i	i	i	i	i
O=C(Cn1cc(C=C2C(=O)NC(=O)NC2=O)c2ccccc21)NCC1CCCO1 (stereo not drawn)	i	i	i	i	i
COc1ccc(-n2c(-c3ccccc3Br)nc3ccccc3c2=O)cc1	i	i	i	i	i
CCCCCSc1cc(OC)c(CCN(C)C)cc1OC	-7.71*	i	i	i	i
CC(c1ccccc1)[n+]1ccccc1 (stereo not drawn)	i	i	i	i	i
C[C@]12CCC3[C@@H](CCC4=CC(=O)CC[C@@]43CO)C1CCC2=O (stereo partly drawn)	i	i	i	i	i
Cc1cc(OCC(=O)NC(Cc2ccc(Cl)cc2)C(=O)O)c2c3c(c(=O)oc2c1)CCC3 (stereo not drawn)	i	i	i	i	i
Cc1cc(OCC(=O)N2CCC(C(=O)O)(c3ccccc3)CC2)c2c(C)c(C)c(=O)oc2c1	i	i	i	i	i
CCOC(=O)c1ccc(-[n+]2c(-c3ccccc3)cc(-c3ccccc3)cc2-c2ccccc2)cc1	i	i	i	i	27.7*
CC(C)(O)[C@H]1O[C@H]2CC[C@@]3(C)[C@@](O)(CC[C@H]4Cc5c([nH]c6ccccc56)[C@@]43C)C2=CC1=O	i	i	i	-4.6*	i
O=C(c1ccc(Cl)cc1)C1CCCN(Cc2cccc3cnccc23)C1 (stereo not drawn)	-7.28*	i	i	i	i
Cc1ccc(OP(=O)(NCc2ccccc2)Oc2ccc(C)cc2)cc1	i	i	i	i	i
CCOP(=O)(C#Cc1ccccc1)C(O)c1ccc(Br)cc1 (stereo not drawn)	i	i	16.8*	i	i
C=CCN1C(=O)/C(=C/c2cc(C)n(-c3ccccn3)c2C)C(=O)NC1=S	i	i	i	-5.17*	i
CCCCCSc1cc(O)c(C(CNC)C(C)C)cc1OC (stereo not drawn)	i	i	i	i	i
C=C(C)[C@@]12OC3(c4ccccc4)O[C@@H]1C1[C@@H]4O[C@]4(CO)[C@@H](O)[C@]4(O)C(=O)C(C)=C[C@H]4[C@@]1(O3)[C@H](C)[C@H]2OC(=O)/C=C/C=C/c1ccccc1 (stereo partly drawn)	-8.62*	i	i	i	i
O=C(COC(=O)c1cccc(O)c1)Nc1ccc(Cl)cc1C(=O)c1ccccc1	i	i	i	i	i
CCN(CC)CCCOC(=O)C(OC(C)C)(c1ccccc1)c1ccccc1	-10.6*	i	i	i	i
CCOc1cc2c(cc1OCC)-n1cccc1C(c1c(O)cccc1OC)NC2 (stereo not drawn)	i	i	i	i	i
O=c1c2ccccc2[nH]c(=S)n1-c1ccc2c(c1)OCCO2	i	i	i	i	i
CN1C2CCC1CC(=NO)C2	i	i	i	-5.28*	i
CN(C)C(=O)Oc1noc2cc(Cl)ccc12	i	i	i	i	i
SMILES	RGS4 pot	RGS4 inh	MrgX1 PAM	MrgX1 antag	MrgX1 ag
CCC(CO)(C(=O)OC1C[N+]2(C)CCC1CC2)c1ccccc1 (stereo not drawn)	-8.9*	i	i	i	i
Fc1ccc(C(OCCN2CCCC2)c2ccc(Br)cc2)cc1 (stereo not drawn)	-9.77*	i	i	i	i
O=C(CN1CC(c2ccccc2)CC1=O)Nc1cccc(F)c1 (stereo not drawn)	i	i	i	i	i
O=C(CN1CCOCC1)c1ccc2cc[nH]c2c1	i	i	i	i	i
O=C(c1ccc(Cl)cc1)C1CCCN(Cc2ccc3ncccc3c2)C1 (stereo not drawn)	-7.35*	i	i	i	i
CCC(=NCc1ccco1)c1c(O)n(-c2ccccc2C)c(=O)[nH]c1=O	i	i	i	i	i
CCOC(=O)c1cccc(-[n+]2c(-c3ccccc3)cc(-c3ccccc3)cc2-c2ccccc2)c1	-7.72*	i	i	-6.79*	i
Cc1nc2ccccc2c(=O)n1/N=C/c1cc(Br)cc(Br)c1O	i	i	i	-8.59*	i
COC(=O)C1=C(c2cc3ccccc3o2)C[C@@H]2CC[C@H]1N2C(=O)N1CCC(O)CC1	i	i	i	i	i
COC(=O)C1C2c3ccccc3OC1(C)N=c1s/c(=C/c3cn(C)nc3C)c(=O)n12 (stereo not drawn)	i	i	7.11*	i	i
Cc1c(C)c2ccc(OCC(=O)N3C[C@H]4C[C@@H](C3)c3cccc(=O)n3C4)c(C)c2oc1=O	-8.74*	i	i	i	i
COc1ccc(OC)c(N2C(=O)/C(=C/c3ccco3)C(=O)NC2=S)c1	i	i	i	i	i
Cc1c(Br)c(=O)oc2cc(OCC(=O)N3C[C@H]4C[C@@H](C3)c3cccc(=O)n3C4)ccc12	-7.54*	i	i	i	i
Cc1ccc(C)c(NC(=S)NCCc2cnc[nH]2)c1	i	i	i	i	i
CCn1c(O)c(/C=N/NC(=O)c2ccccc2)c(=O)n(CC)c1=S	i	i	i	i	48.6*
O=C1NC(=O)N(Cc2ccccc2)C(=O)/C1=C/c1cnc(-c2ccccc2)nc1	i	i	i	i	i
Cc1cc(/C=C2/C(=O)NC(=O)N(Cc3ccco3)C2=O)c(C)n1-c1ccccc1O	i	i	9.65*	i	i
